Activity calls are given as the source filed them. The calls are words filed in the database; no cut-off is given here.
Columns and labels:
Nischarin = Nischarin (Rattus norvegicus, UniProt Q4G017); assay: Displacement of [3H]clonidine from imidazoline I1 receptor in Sprague-Dawley rat kidney membranes after 45 mins by scintillation counting; format: cell membranes, Membrane
Method in brief: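 Crude P2 membranes from male Sprague–Dawley rat kidney, 0.2–0.5 mg protein. […] Specific binding defined by 10 µM rilmenidine. 11 concentrations from 0.01 to 100 µM, 50 mM Tris-HCl pH 7.4, 45 min at RT. Filtration and scintillation counting; IC50.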

[1] = target: T1, Adrenergic receptor alpha-1 (Rattus norvegicus, UniProt P15823+P23944+P43140); assay: Displacement of [3H]prazosin from adrenoceptor alpha1 in Sprague-Dawley rat brain after 45 mins by scintillation counting
T1 sequence (P15823 whole entry): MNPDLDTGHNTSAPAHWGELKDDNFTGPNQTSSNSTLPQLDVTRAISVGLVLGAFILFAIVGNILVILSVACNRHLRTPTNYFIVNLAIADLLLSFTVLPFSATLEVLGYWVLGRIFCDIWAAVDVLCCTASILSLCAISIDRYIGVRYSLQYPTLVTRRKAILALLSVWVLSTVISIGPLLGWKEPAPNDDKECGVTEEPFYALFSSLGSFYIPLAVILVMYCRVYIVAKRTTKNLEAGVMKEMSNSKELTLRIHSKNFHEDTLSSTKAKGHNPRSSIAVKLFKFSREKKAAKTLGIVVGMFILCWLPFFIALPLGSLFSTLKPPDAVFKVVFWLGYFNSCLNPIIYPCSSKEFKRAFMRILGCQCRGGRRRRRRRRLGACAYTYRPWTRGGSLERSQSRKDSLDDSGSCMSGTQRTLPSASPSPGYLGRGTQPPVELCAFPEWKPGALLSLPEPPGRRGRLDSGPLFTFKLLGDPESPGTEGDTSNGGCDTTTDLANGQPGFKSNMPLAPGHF
T1 sequence (P23944 whole entry): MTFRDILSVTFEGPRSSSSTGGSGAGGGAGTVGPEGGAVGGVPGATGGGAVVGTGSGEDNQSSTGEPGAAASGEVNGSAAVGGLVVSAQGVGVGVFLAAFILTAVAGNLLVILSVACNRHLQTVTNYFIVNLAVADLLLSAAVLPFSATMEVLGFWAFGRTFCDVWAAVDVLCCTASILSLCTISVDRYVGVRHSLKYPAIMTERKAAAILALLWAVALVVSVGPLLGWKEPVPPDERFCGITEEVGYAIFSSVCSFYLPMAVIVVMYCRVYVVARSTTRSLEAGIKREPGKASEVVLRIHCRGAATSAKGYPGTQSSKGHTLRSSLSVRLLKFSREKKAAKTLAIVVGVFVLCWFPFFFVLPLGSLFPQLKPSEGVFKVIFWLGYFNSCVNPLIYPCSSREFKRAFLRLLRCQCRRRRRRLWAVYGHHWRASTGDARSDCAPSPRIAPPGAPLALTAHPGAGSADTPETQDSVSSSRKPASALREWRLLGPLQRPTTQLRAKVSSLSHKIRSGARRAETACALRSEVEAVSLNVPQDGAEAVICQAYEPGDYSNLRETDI
T1 sequence (P43140 whole entry): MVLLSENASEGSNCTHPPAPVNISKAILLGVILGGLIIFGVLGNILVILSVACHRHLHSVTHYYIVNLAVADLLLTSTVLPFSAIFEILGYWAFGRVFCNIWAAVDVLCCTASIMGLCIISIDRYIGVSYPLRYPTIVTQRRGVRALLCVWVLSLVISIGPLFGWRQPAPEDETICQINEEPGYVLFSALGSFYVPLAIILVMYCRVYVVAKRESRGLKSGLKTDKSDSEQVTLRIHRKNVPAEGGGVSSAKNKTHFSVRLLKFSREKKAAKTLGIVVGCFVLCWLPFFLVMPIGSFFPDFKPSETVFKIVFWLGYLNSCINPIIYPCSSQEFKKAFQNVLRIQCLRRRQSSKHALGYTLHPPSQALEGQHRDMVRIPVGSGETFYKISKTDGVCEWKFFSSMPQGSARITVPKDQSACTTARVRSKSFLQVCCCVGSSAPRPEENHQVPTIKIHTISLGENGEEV
Method in brief: (§1)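 Crude P2 membranes from male Sprague–Dawley rat brain (250–280 g), 0.2–0.3 mg protein. Radioligand 1 nM: [3H]2BFI for I2, [3H]prazosin for α1, [3H]RX821002 for α2. Non-specific binding defined by 10 µM BU224 (I2), 10 µM phenylephrine (α1) or 10 µM rauwolscine (α2). 11 concentrations from 0.01 nM to 100 µM, triplicate, 45 min at RT. Filtration and scintillation counting; Ki by Cheng–Prusoff.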

[2] = target: T2, Adrenergic receptor alpha-2 (Rattus norvegicus, UniProt P22086+P19328+P22909); assay: Displacement of […] from adrenoceptor alpha2 in Sprague-Dawley rat brain membranes after 45 mins by scintillation counting; format: cell membranes, Membrane; method in brief: as §1
T2 sequence (P22086 whole entry): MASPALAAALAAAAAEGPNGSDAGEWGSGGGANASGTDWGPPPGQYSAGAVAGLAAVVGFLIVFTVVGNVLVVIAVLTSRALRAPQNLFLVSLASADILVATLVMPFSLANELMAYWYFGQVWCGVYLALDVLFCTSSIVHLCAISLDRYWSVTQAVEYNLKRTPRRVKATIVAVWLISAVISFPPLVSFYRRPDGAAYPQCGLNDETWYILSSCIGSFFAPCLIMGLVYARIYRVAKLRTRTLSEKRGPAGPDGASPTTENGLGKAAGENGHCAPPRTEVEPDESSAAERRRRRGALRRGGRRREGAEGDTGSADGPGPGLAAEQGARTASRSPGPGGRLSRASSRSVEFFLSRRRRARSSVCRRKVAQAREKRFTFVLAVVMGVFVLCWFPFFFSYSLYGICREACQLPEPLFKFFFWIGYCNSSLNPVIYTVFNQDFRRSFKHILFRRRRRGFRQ
T2 sequence (P19328 whole entry): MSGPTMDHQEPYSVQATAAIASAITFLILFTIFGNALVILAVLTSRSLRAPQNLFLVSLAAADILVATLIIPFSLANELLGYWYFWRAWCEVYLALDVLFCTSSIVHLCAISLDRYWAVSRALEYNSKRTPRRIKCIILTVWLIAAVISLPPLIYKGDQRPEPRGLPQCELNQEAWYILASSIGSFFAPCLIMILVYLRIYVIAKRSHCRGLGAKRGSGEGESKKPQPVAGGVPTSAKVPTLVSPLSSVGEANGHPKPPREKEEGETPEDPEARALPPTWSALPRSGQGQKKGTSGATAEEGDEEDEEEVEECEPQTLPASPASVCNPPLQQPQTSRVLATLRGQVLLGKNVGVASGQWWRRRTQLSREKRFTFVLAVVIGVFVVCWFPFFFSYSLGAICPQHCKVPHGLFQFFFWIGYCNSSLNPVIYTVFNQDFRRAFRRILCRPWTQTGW
T2 sequence (P22909 whole entry): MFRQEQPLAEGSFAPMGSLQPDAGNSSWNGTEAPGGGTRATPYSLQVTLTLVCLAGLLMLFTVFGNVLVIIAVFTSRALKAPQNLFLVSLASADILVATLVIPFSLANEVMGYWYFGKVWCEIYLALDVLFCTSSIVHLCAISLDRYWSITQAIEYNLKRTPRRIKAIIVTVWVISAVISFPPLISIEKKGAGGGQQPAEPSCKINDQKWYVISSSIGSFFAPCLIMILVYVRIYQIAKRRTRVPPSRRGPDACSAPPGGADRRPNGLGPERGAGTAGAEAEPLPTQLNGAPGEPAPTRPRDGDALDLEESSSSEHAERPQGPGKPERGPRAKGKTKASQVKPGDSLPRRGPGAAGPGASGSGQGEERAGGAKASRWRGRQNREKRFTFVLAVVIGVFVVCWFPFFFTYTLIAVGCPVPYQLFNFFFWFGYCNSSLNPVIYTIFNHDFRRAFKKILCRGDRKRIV

[3] = Displacement of [3H]BFI from imidazoline I2 receptor in Sprague-Dawley rat brain membranes after 45 mins by scintillation counting; format: cell membranes, Membrane; method in brief: as §1
[4] = target: T3, Alpha-2A adrenergic receptor (Homo sapiens) (UniProt P08913); assay: Agonist activity at human adrenoceptor alpha2A expressed in CHOK1 cells assessed as stimulation of agonist-induced [35S]GTPgammaS binding by scintillation counting assay relative to noradrenaline; format: functional, cell-based; conditions: CHO-K1
T3 sequence (whole entry): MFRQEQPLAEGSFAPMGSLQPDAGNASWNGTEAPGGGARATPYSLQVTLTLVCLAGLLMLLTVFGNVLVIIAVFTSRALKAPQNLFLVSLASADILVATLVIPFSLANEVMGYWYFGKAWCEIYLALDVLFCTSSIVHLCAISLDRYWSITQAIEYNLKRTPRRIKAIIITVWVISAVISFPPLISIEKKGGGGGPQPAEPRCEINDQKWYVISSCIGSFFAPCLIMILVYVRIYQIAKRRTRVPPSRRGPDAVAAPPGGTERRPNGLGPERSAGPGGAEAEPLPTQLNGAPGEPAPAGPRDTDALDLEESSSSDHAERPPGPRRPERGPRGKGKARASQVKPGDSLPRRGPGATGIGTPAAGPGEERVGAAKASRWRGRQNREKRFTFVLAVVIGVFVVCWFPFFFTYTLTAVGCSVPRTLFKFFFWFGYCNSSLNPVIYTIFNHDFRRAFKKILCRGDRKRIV
Method in brief: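 Membranes from CHO-K1 cells stably expressing human α2A-adrenoceptor; 5 µg protein incubated with serial dilutions of agonist and 0.1 nM [35S]GTPγS in Tris buffer pH 7.4 with 1 µM GDP, MgCl2, NaCl, 30 min at RT. Filtered and counted by scintillation. EC50 and intrinsic activity relative to noradrenaline; means from 3 independent experiments.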

Rattus norvegicus = species: Rattus norvegicus; assay: Displacement of [3H]BFI from imidazoline I2 in Sprague-Dawley rat brain membranes at 1 X 10^6 after 45 mins by scintillation counting; format: cell membranes; conditions: Membrane

Nischarin, sequence (Q4G017 whole entry): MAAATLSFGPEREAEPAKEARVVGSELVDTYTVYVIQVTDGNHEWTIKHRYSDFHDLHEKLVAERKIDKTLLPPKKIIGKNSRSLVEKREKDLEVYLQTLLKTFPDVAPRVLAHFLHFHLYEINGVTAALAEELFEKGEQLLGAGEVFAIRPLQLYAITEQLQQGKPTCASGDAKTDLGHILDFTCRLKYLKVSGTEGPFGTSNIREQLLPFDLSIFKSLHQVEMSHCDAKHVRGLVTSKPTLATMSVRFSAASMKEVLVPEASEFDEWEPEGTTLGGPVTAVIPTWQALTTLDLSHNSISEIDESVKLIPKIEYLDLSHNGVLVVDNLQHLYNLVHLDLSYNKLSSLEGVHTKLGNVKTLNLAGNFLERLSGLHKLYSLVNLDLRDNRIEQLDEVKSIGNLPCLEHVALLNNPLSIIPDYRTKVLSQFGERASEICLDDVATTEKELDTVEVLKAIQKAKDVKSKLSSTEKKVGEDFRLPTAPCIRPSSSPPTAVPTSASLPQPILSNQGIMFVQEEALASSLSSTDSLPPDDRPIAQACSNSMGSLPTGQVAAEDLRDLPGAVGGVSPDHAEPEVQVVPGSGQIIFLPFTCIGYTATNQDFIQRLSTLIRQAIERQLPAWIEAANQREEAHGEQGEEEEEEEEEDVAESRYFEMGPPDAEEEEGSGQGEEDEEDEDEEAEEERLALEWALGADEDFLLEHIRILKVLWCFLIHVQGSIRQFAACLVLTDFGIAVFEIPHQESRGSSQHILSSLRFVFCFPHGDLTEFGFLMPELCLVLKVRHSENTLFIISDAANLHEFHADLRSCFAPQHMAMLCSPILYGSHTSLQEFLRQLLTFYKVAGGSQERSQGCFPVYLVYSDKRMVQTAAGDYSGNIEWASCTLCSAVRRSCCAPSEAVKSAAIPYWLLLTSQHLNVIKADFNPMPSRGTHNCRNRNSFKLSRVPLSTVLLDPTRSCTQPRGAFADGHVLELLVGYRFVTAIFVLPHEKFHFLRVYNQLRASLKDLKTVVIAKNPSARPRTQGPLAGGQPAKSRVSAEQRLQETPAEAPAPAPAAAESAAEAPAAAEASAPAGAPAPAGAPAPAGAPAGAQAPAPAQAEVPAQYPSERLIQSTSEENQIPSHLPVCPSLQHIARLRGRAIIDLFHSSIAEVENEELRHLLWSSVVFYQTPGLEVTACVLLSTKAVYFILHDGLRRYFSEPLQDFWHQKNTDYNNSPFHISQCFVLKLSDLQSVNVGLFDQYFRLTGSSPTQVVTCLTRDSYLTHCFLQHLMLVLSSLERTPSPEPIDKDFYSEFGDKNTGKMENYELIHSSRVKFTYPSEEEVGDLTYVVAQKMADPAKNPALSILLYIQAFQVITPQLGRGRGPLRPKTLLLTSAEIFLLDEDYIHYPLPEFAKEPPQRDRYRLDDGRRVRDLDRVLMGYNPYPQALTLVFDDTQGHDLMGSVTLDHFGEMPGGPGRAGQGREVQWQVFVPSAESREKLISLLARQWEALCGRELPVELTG

| Compound | IC50 (Nischarin) | Ki [1] | Ki [2] | Ki [3] | Emax [4] | Activity (Rattus norvegicus) |
| --- | --- | --- | --- | --- | --- | --- |
| Cc1cccc2c1ncn2CC1=NCCN1.Cl.Cl | 77.7 µM | 1.5 µM | 0.273 µM | 24.4 µM | – | – |
| Cl.c1ccc2c(c1)nnn2CC1=NCCN1 | 56.8 µM | 1.34 µM | 5.11 µM | 0.81 µM | – | – |
| NC[C@H](O)c1ccc(O)c(O)c1 | – | – | – | – | 100% | – |
| Cl.Cl.c1ccc(-c2nc3ccccc3n2CC2=NCCN2)cc1 | 28.1 µM | 1.11 µM | 7.44 µM | – | – | inactive |
| Cl.Fc1cccc2cnn(CC3=NCCN3)c12 | 16.4 µM | 0.107 µM | 0.0126 µM | 0.156 µM | – | – |
| Cc1cc2nnn(CC3=NCCN3)c2cc1C.Cl.Cl | 16.8 µM | 8.04 µM | 1.56 µM | 26.3 µM | – | – |
| Cl.Cl.c1ccc(Cc2nc3ccccc3n2CC2=NCCN2)cc1 | 21 µM | 30.9 µM | 11.2 µM | – | – | inactive |
| Cc1nn(CC2=NCCN2)c2ccccc12.Cl.Cl | 21.3 µM | 0.095 µM | 0.435 µM | 0.359 µM | – | – |
| Cc1cc2nn(CC3=NCCN3)nc2cc1C.Cl.Cl | 0.646 µM | 6.07 µM | 1.32 µM | 0.233 µM | – | – |
| Cl.Clc1cccc2c1cnn2CC1=NCCN1 | 5.15 µM | 0.187 µM | 0.13 µM | 2.85 µM | – | – |
| CCc1nc2ccccc2n1CC1=NCCN1.Cl.Cl | 44.2 µM | 5.5 µM | 5 µM | 34.1 µM | – | – |
| Cc1ccc2c(cnn2CC2=NCCN2)c1.Cl.Cl | 45.4 µM | 0.363 µM | 0.268 µM | 0.022 µM | – | – |
| Cl.Cl.c1ccc2c(c1)ncn2CC1=NCCN1 | 43.9 µM | 0.929 µM | 3.25 µM | 6.1 µM | – | – |
| Cc1cccc2c1cnn2CC1=NCCN1.Cl | 12.9 µM | 0.409 µM | 0.197 µM | 0.116 µM | – | – |
| Cc1cc2ncn(CC3=NCCN3)c2cc1C.Cl.Cl | 74 µM | 1.5 µM | 2.26 µM | 28 µM | – | – |
| CCc1nc2cc(C)c(C)cc2n1CC1=NCCN1.Cl.Cl | 93.3 µM | 12.9 µM | 7.41 µM | 0.081 µM | – | – |
| Cc1cccc2nn(CC3=NCCN3)nc12.Cl.Cl | 48.8 µM | 1.54 µM | 0.499 µM | 0.078 µM | – | – |
| Cc1nc2ccccc2n1CC1=NCCN1.Cl.Cl | 9.39 µM | 1.29 µM | 1.02 µM | – | – | inactive |
| COc1cccc2c1cnn2CC1=NCCN1.Cl.Cl | 32.9 µM | 1.67 µM | 0.305 µM | 0.382 µM | – | – |

Reference: ChEMBL document CHEMBL1926556, “Synthesis and biological activities of 2-[(heteroaryl)methyl]imidazolines” (Bioorg Med Chem, 2012)
